The source of these data is ChEMBL document CHEMBL4251587, “Synthesis and antimicrobial activity of amino acid and peptide derivatives of mycophenolic acid” (2018).

Converted amounts (≈) assume the structure as drawn. The source made the active and inactive calls. The rule behind the calls is not given here. Non-standard residues stand in square brackets, D forms with d. Residues, ends and D or L forms follow the SMILES beside them. *: point of attachment. Mycophenolyl = COc1c(C)c2c(c(O)c1C/C=C(\C)CCC(=O)*)C(=O)OC2; Arg(NO2) = N=C(NCCC[CH](N)C(=O)O)N[N+](=O)[O-]; βAla = NCCC(=O)O

What all share (type): functional
The test system of assay [1] is Klebsiella pneumoniae. Description: Antibacterial activity against ESBL positive Klebsiella pneumoniae ATCC 700603 after 18 to 20 hrs by spectrophotometry based microdilution method. Put shortly: (§1)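 Broth microdilution in Mueller Hinton Broth II following EUCAST. Log-phase cultures were diluted to McFarland 0.5, and 104 cells/ml went into 2-fold serial dilutions of compound (stock in 6% DMSO). Incubation was 35 ± 1 °C for 18–20 h, read at OD600 and visually. MIC50 and MIC90 were taken as the concentrations giving 50% and 90% growth arrest. Resazurin (0.015%, 2 h, 37 °C, dark) confirmed the result. 3 replicates in 3 independent experiments.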
In general terms: Broth dilution looks for growth in wells or tubes with falling amounts of substance.

Assay [2] concerns Pseudomonas aeruginosa. Kind of assay: Antibacterial activity against Pseudomonas aeruginosa ATCC 27853 after 18 to 20 hrs by spectrophotometry based microdilution method. Put shortly: as §1
Assay [3] deals with Acinetobacter baumannii. Description: Antibacterial activity against Acinetobacter baumannii ATCC 17978 after 18 to 20 hrs by spectrophotometry based microdilution method.
Assay [4] has as its system Staphylococcus aureus. Kind of assay: Antibacterial activity against methicillin-sensitive Staphylococcus aureus ATCC 25923 after 18 to 20 hrs by spectrophotometry based microdilution method. Summed up:
(§2)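 Broth microdilution in MHB II following EUCAST. Log-phase cultures diluted 1:1000, then 50-fold in saline to McFarland 0.5, giving 10^4 cells/ml per well. Compounds (stock in 6% DMSO) twofold serially diluted. Incubation 35 ± 1 °C, 18–20 h. OD600 plus visual read; MIC50/MIC90 = 50%/90% growth arrest. Resazurin (0.015%, 37 °C, 2 h, dark) confirmation. 3 replicates, 3 independent experiments.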

In assay [5] the test system is Staphylococcus aureus. Kind of assay: Antibacterial activity against methicillin-resistant Staphylococcus aureus ATCC 43300 after 18 to 20 hrs by spectrophotometry based microdilution method. Summed up:
as §2

Assay [6] deals with Escherichia coli. Description: Antibacterial activity against Escherichia coli ATCC 8739 after 18 to 20 hrs by spectrophotometry based microdilution method. Put shortly: as §1
Assay [7] has as its system Escherichia coli. Kind of assay: Antibacterial activity against Escherichia coli ATCC 8739 assessed as inhibition of bacterial growth at 1500 uM after 18 to 20 hrs by spectrophotometry based microdilution method relative to untreated control. To be noted: ATCC 8739, ATCC 8739, read-out: GI. Put shortly: (§3)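 Growth inhibition at a single compound concentration in the EUCAST broth microdilution setup: Mueller Hinton Broth II, 104 cells/ml from log-phase culture, compound stock in 6% DMSO. After 35 ± 1 °C for 18–20 h, OD600 was compared with the untreated growth control. ">" marks 10–50% inhibition and ">>" marks under 10% inhibition. 3 replicates, 3 independent experiments.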

Assay [8] relates to Pseudomonas aeruginosa. Kind of assay: Antibacterial activity against Pseudomonas aeruginosa ATCC 27853 assessed as inhibition of bacterial growth at 1500 uM after 18 to 20 hrs by spectrophotometry based microdilution method relative to untreated control. To be noted: read-out: GI. Summed up:
as §3

In assay [9] the test system is Escherichia coli. Description: Antibacterial activity against Escherichia coli ATCC 8739 at 750 uM after 18 to 20 hrs by spectrophotometry based microdilution method relative to untreated control. The conditions noted are these: ATCC 8739, ATCC 8739, read-out: GI. Put shortly:
as §3

Assay [10] deals with Klebsiella pneumoniae. Kind of assay: Antibacterial activity against ESBL positive Klebsiella pneumoniae ATCC 700603 assessed as inhibition of bacterial growth at 375 uM after 18 to 20 hrs by spectrophotometry based microdilution method relative to untreated control. The conditions noted are these: read-out: GI. Summed up:
as §3

For assay [11], the system named is Escherichia coli. Description: Antibacterial activity against Escherichia coli ATCC 8739 at 375 uM after 18 to 20 hrs by spectrophotometry based microdilution method relative to untreated control. To be noted: ATCC 8739, ATCC 8739, read-out: GI. Summed up:
as §3

Assay [12] relates to Staphylococcus aureus. Kind of assay: Antibacterial activity against methicillin-sensitive Staphylococcus aureus ATCC 25923 assessed as inhibition of bacterial growth at 187.5 uM after 18 to 20 hrs by spectrophotometry based microdilution method relative to untreated control. To be noted: read-out: GI. Summed up: as §3

Regarding `COC(=O)C(NC(=O)CC/C(C)=C/Cc1c(O)c2c(c(C)c1OC)COC2=O)C(=O)OC`, the MIC50 (usually an inhibitory concentration at the 50% level, which refers to growth in some studies and to a panel of isolates in others) in [1] stood at 128 µg/mL (≈ 285 µM); in assay [3], 256 µg/mL (≈ 570 µM); in assay [4], 256 µg/mL (≈ 570 µM); in [5], 256 µg/mL (≈ 570 µM); in assay [6], 256 µg/mL (≈ 570 µM). For the same compound, the MIC50 result in assay [2] is “inactive”.
In the case of `COC(=O)[C@H](NC(=O)CC/C(C)=C/Cc1c(O)c2c(c(C)c1OC)COC2=O)C(C)O` (stereo partly specified), the MIC50 result in [1], in assay [4] and in assay [5] was “inactive” in each case. Moreover, the inhibition of growth at 1500 µM in assay [7] and in assay [8] was 10 to 50% throughout.
Turning to `COc1c(C)c2c(c(O)c1C/C=C(\C)CCC(=O)N[C@@H](CCCNC(=N)N[N+](=O)[O-])C(=O)O)C(=O)OC2`, the inhibition of growth at 750 µM in [9] was 10 to 50%. For the same compound, the MIC50 result in [1], in assay [2], in assay [4] and in assay [5] was “inactive” in each case.
Take `COC(=O)C(NC(=O)C(CCCCNC(=O)CCN)NC(=O)C1CCCN1C(=O)C(CCCNC(=N)N[N+](=O)[O-])NC(=O)CC/C(C)=C/Cc1c(O)c2c(c(C)c1OC)COC2=O)C(C)O` (stereo unspecified) (Mycophenolyl-[Arg(NO2)]PK(βAla)T-OMe; configuration not given here): the MIC50 in assay [1] is 32 µg/mL (≈ 34.3 µM); in assay [3], 128 µg/mL (≈ 137 µM); in [4] it was 32 µg/mL (≈ 34.3 µM); in assay [5], 32 µg/mL (≈ 34.3 µM); in assay [6], 256 µg/mL (≈ 274 µM). In addition, the MIC50 result in [2] was “inactive”.
As for `CC1(C)S[C@@H]2[C@H](NC(=O)[C@H](N)c3ccccc3)C(=O)N2[C@H]1C(=O)O` [AMPICILLIN], the MIC90 (usually the lowest concentration that inhibits either 90% of growth or 90% of the strains tested, depending on the study) was 128 µg/mL (≈ 366 µM) in assay [1]; 256 µg/mL (≈ 733 µM) in [2]; 2 µg/mL (≈ 5.72 µM) in assay [3]; 0.125 µg/mL (≈ 0.358 µM) in [4]; 128 µg/mL (≈ 366 µM) in assay [5]; 8 µg/mL (≈ 22.9 µM) in [6].
On to `COC(=O)C[C@H](NC(=O)CC/C(C)=C/Cc1c(O)c2c(c(C)c1OC)COC2=O)C(=O)OC`, for which the MIC50 was found to be 256 µg/mL (≈ 552 µM) in [1]; 256 µg/mL (≈ 552 µM) in [3]; 32 µg/mL (≈ 69 µM) in assay [4]; 32 µg/mL (≈ 69 µM) in assay [5]; 256 µg/mL (≈ 552 µM) in assay [6]. The MIC50 result in assay [2] is “inactive”.
As to `COc1c(C)c2c(c(O)c1C/C=C(\C)CCC(=O)N[C@H](C(=O)O)[C@@H](C)O)C(=O)OC2`, in assay [9], the inhibition of growth at 750 µM was in the range of 10 to 50%. Moreover, the inhibition of growth at 375 µM in [10] lay in the range of 10 to 50%. Moreover, the MIC50 entry in [4] and in [5] was “inactive” in each case. The inhibition of growth at 1500 µM in assay [8] lay in the range of 10 to 50%.
For `COC(=O)C(NC(=O)C(CCCCNC(=O)CN)NC(=O)C1CCCN1C(=O)C(CCCNC(=N)N[N+](=O)[O-])NC(=O)CC/C(C)=C/Cc1c(O)c2c(c(C)c1OC)COC2=O)C(C)O` (stereo unspecified) (Mycophenolyl-[Arg(NO2)]PK(Gly)T-OMe; configuration not given here), the MIC50 in assay [1] worked out at 16 µg/mL (≈ 17.4 µM); in assay [3] it was 128 µg/mL (≈ 139 µM); in assay [4], 64 µg/mL (≈ 69.6 µM); in assay [5], 64 µg/mL (≈ 69.6 µM); in assay [6] it was 256 µg/mL (≈ 279 µM). Further, in assay [2], the MIC50 result is “inactive”.
With `CC[C@H](C)[C@H](NC(=O)CC/C(C)=C/Cc1c(O)c2c(c(C)c1OC)COC2=O)C(=O)O`, the inhibition of growth at 375 µM in [11] is 10 to 50%. Besides, the MIC50 entry in assay [3] and in assay [4] was “inactive” each time.
Consider `COC(=O)[C@H](CCCNC(=N)N[N+](=O)[O-])NC(=O)CC/C(C)=C/Cc1c(O)c2c(c(C)c1OC)COC2=O`, for which the MIC50 worked out at 64 µg/mL (≈ 120 µM) in assay [1]; 128 µg/mL (≈ 239 µM) in [3]; 32 µg/mL (≈ 59.8 µM) in assay [4]; 64 µg/mL (≈ 120 µM) in assay [5]; 256 µg/mL (≈ 478 µM) in [6]. Also, the MIC50 result in assay [2] is “inactive”.
Take `COC(=O)[C@@H](CCCNC(=N)N[N+](=O)[O-])NC(=O)CC/C(C)=C/Cc1c(O)c2c(c(C)c1OC)COC2=O`: the MIC50 entry in assay [1], in assay [4] and in assay [5] was “inactive” each time.
Regarding `NC[C@H]1O[C@H](O[C@H]2[C@H](O)[C@@H](O[C@H]3O[C@H](CO)[C@@H](O)[C@H](N)[C@H]3O)[C@H](N)C[C@@H]2N)[C@H](O)[C@@H](O)[C@@H]1O` [KANAMYCIN], the MIC50 result in assay [1] and in assay [3] was “inactive” in each case. The MIC50 in assay [2] came out at 1500 µg/mL (≈ 3100 µM). The MIC90 in assay [4] was found to be 7.8 µg/mL (≈ 16.1 µM); in assay [5] it was 125 µg/mL (≈ 258 µM); in assay [6] it was 15.6 µg/mL (≈ 32.2 µM).
Turning to `COC(=O)[C@@H](NC(=O)CC/C(C)=C/Cc1c(O)c2c(c(C)c1OC)COC2=O)C(C)O` (stereo partly specified), the MIC50 stood at 256 µg/mL (≈ 588 µM) in assay [1]; 256 µg/mL (≈ 588 µM) in assay [3]; 8 µg/mL (≈ 18.4 µM) in [4]; 32 µg/mL (≈ 73.5 µM) in assay [5]; 256 µg/mL (≈ 588 µM) in assay [6]. In addition, the MIC50 result in assay [2] is “inactive”.
For `COc1c(C)c2c(c(O)c1C/C=C(\C)CCC(=O)N[C@@H](C(=O)O)[C@@H](C)O)C(=O)OC2`, the MIC50 entry in [1], in [4] and in assay [5] was “inactive” in each case. Besides, the inhibition of growth at 1500 µM in assay [7] and in [8] was 10 to 50% each time.
Take `COc1c(C)c2c(c(O)c1C/C=C(\C)CCC(=O)O)C(=O)OC2` [MYCOPHENOLIC ACID]: in assay [12], the inhibition of growth at 187.5 µM fell in the range of 10 to 50%. Further, the figures for the MIC50 in assay [1], in [3] and in [5] were 128 µg/mL (≈ 400 µM), 128 µg/mL (≈ 400 µM) and 750 µg/mL (≈ 2340 µM), respectively. Also, the inhibition of growth at 1500 µM in assay [8] lay in the range of 10 to 50%. The same compound registered an MIC90 in assay [6] of 750 µg/mL (≈ 2340 µM).
Regarding `CCC(C)[C@H](NC(=O)CC/C(C)=C/Cc1c(O)c2c(c(C)c1OC)COC2=O)C(=O)OC` (stereo partly specified), the MIC50 in assay [1] amounted to 256 µg/mL (≈ 572 µM); in assay [3], 256 µg/mL (≈ 572 µM); in assay [4] it was 16 µg/mL (≈ 35.8 µM); in [5], 256 µg/mL (≈ 572 µM); in assay [6], 256 µg/mL (≈ 572 µM). Moreover, the MIC50 entry in [2] is “inactive”.
`COc1c(C)c2c(c(O)c1C/C=C(\C)CCC(=O)N[C@H](CCCNC(=N)N[N+](=O)[O-])C(=O)O)C(=O)OC2`: the MIC50 entry in assay [1], in assay [4] and in [5] was “inactive” throughout. Besides, the inhibition of growth at 1500 µM in [7] and in assay [8] was 10 to 50% in each case.
As to `COc1c(C)c2c(c(O)c1C/C=C(\C)CCC(=O)N[C@@H](CC(=O)O)C(=O)O)C(=O)OC2`, in assay [9], the inhibition of growth at 750 µM fell in the range of 10 to 50%. The MIC50 entry in assay [1], in assay [4] and in [5] was “inactive” each time. In assay [8], the inhibition of growth at 1500 µM lay within 10 to 50%.
